Test results as given in ChEMBL document CHEMBL3616436, “Synthesis, cytotoxicity and antimicrobial activity of thiourea derivatives incorporating 3-(trifluoromethyl)phenyl moiety” (Eur J Med Chem, 2015).
≈ marks a conversion by molar mass, not a printed value. Calls of active or inactive are those of the source. The rule behind the calls is not given here.

Columns and labels:
[1] = system: Staphylococcus epidermidis; assay: Ratio of ciprofloxacin MIC to compound MIC for hospital methicillin-resistant Staphylococcus epidermidis 62/04 after 18 hrs by twofold serial microdilution method; type: functional
How it was run: (§1)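 Ratio of MICs for ciprofloxacin and test agent, each from twofold serial broth microdilution in Mueller-Hinton broth following CLSI guidelines. DMSO stock was diluted in sterile water to 0.125–512 µg/mL, with a final inoculum of 10^5 CFU/mL.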

[2] = system: Staphylococcus epidermidis; assay: Antimicrobial activity against Staphylococcus epidermidis ATCC 35984 after 18 hrs by twofold serial microdilution method; type: functional; conditions: ATCC 35984, 18 h
[3] = system: Staphylococcus epidermidis; assay: Ratio of ciprofloxacin MIC to compound MIC for hospital methicillin-resistant Staphylococcus epidermidis 24/04 after 18 hrs by twofold serial microdilution method; type: functional
[4] = system: Staphylococcus aureus; assay: Antimicrobial activity against Staphylococcus aureus ATCC 29213 after 18 hrs by twofold serial microdilution method; type: functional; conditions: ATCC 29213, 18 h
[5] = system: Enterococcus hirae; assay: Antimicrobial activity against Enterococcus hirae ATCC 10541 at 400 ug after 18 hrs by disc-diffusion method; type: functional; conditions: for zone of inhibition at 400 µg/disc: ATCC 10541, 18 h, read-out: IZ
How it was run: (§2)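 Disc diffusion on Mueller-Hinton II agar per CLSI; 9 mm paper discs loaded with 400 µg compound from DMSO solution, dried, placed on agar; growth inhibition zone diameter read after 18 h at 35°C.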

[6] = system: Proteus vulgaris; assay: Antimicrobial activity against Proteus vulgaris NCTC 4635 at 400 ug after 18 hrs by disc-diffusion method; type: functional; conditions: for zone of inhibition at 400 µg/disc: NCTC 4635, 18 h, read-out: IZ; how it was run: as §2
[7] = system: Staphylococcus aureus; assay: Ratio of ciprofloxacin MIC to compound MIC for hospital methicillin-resistant Staphylococcus aureus 81/05 after 18 hrs by twofold serial microdilution method; type: functional; how it was run: as §1
[8] = system: Staphylococcus aureus; assay: Antimicrobial activity against Staphylococcus aureus NCTC 4163 at 400 ug after 18 hrs by disc-diffusion method; type: functional; conditions: NCTC 4163, 18 h, read-out: IZ; how it was run: as §2
[9] = system: Staphylococcus epidermidis; assay: Antimicrobial activity against Staphylococcus epidermidis ATCC 12228 at 400 ug after 18 hrs by disc-diffusion method; type: functional; conditions: for zone of inhibition at 400 µg/disc: ATCC 12228, 18 h, read-out: IZ; how it was run: as §2
[10] = Cytotoxicity against bovine MDBK cells assessed as cell viability after 48 to 96 hrs by MTT assay; type: cell-based, Bos taurus; conditions: cattle
[11] = system: Staphylococcus epidermidis; assay: Antimicrobial activity against hospital methicillin-resistant Staphylococcus epidermidis 23/04 after 18 hrs by twofold serial microdilution method; type: functional; conditions: 23/04, 18 h
How it was run: (§3)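 Twofold serial microdilution in Mueller-Hinton broth. Compound stock was made in DMSO and diluted in sterile water. Tested range was 0.125–512 µg/mL. Final inoculum was 10^5 CFU/mL. Plates were incubated 18 h at 35 °C. MIC is the lowest concentration preventing visible growth.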

[12] = system: Staphylococcus epidermidis; assay: Antimicrobial activity against Staphylococcus epidermidis ATCC 35984 at 400 ug after 18 hrs by disc-diffusion method; type: functional; conditions: for zone of inhibition at 400 µg/disc: ATCC 35984, 18 h, read-out: IZ; how it was run: as §2
[13] = system: Mycobacterium tuberculosis; assay: Antimycobacterial activity against Mycobacterium tuberculosis H37Rv ATCC 25618; type: functional
How it was run: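 Classical test-tube successive-dilution method in Youmans' modification of Proskauer and Beck liquid medium with 10% bovine serum. Inoculum came from 14-day cultures. DMSO stock was 10 mg/mL, diluted geometrically in medium. Tubes were incubated at 37 °C. Concentrations tested were 3.1, 6.2, 12.5, 25, 50 and 100 µg/ml. MIC is the minimum concentration inhibiting growth relative to compound-free tubes.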

[14] = system: Vesicular stomatitis virus; assay: Antiviral activity against Vesicular stomatitis virus ATCC VR 1540 infected in African green monkey Vero 76 cells assessed as reduction of virus-plaque formation after 2 days by crystal violet staining; type: functional, organism-based; conditions: ATCC VR 1540, Vero, 48 h
[15] = system: Staphylococcus epidermidis; assay: Antimicrobial activity against hospital methicillin-resistant Staphylococcus epidermidis 63/04 after 18 hrs by twofold serial microdilution method; type: functional; conditions: 63/04, 18 h; how it was run: as §3
[16] = system: Poliovirus 1; assay: Antiviral activity against Poliovirus type 1 ATCC VR-1562 infected in African green monkey Vero 76 cells assessed as reduction of virus-plaque formation after 2 days by crystal violet staining; type: functional, organism-based; conditions: Enterovirus C, ATCC VR-1562, Vero, 48 h
[17] = system: Micrococcus luteus; assay: Antimicrobial activity against Micrococcus luteus ATCC 9341 at 400 ug after 18 hrs by disc-diffusion method; type: functional; conditions: for zone of inhibition at 400 µg/disc: ATCC 9341, 18 h, read-out: IZ; how it was run: as §2
[18] = system: Staphylococcus epidermidis; assay: Antimicrobial activity against hospital methicillin-resistant Staphylococcus epidermidis 24/04 after 18 hrs by twofold serial microdilution method; type: functional; conditions: 24/04, 18 h; how it was run: as §3
[19] = Cytotoxicity against human MT4 cells; type: cell-based
[20] = system: Staphylococcus epidermidis; assay: Antimicrobial activity against hospital methicillin-resistant Staphylococcus epidermidis 151/04 after 18 hrs by twofold serial microdilution method; type: functional; conditions: 151/04, 18 h; how it was run: as §3
[21] = system: Bacillus cereus; assay: Antimicrobial activity against Bacillus cereus ATCC 11778 at 400 ug after 18 hrs by disc-diffusion method; type: functional; conditions: ATCC 11778, 18 h, read-out: IZ; how it was run: as §2
[22] = system: Staphylococcus epidermidis; assay: Ratio of ciprofloxacin MIC to compound MIC for hospital methicillin-resistant Staphylococcus epidermidis 31/04 after 18 hrs by twofold serial microdilution method; type: functional; how it was run: as §1
[23] = system: Staphylococcus aureus; assay: Antimicrobial activity against hospital methicillin-resistant Staphylococcus aureus 53/05 after 18 hrs by twofold serial microdilution method; type: functional; conditions: 53/05, 18 h; how it was run: as §3
[24] = system: Staphylococcus aureus; assay: Antimicrobial activity against Staphylococcus aureus ATCC 6538 at 400 ug after 18 hrs by disc-diffusion method; type: functional; conditions: ATCC 6538, 18 h, read-out: IZ; how it was run: as §2
[25] = system: Staphylococcus aureus; assay: Ratio of ciprofloxacin MIC to compound MIC for hospital methicillin-resistant Staphylococcus aureus 573/11 after 18 hrs by twofold serial microdilution method; type: functional; how it was run: as §1
[26] = system: Staphylococcus aureus; assay: Antimicrobial activity against Staphylococcus aureus ATCC 25923 after 18 hrs by twofold serial microdilution method; type: functional; conditions: ATCC 25923, 18 h
[27] = system: Bacillus subtilis; assay: Antimicrobial activity against Bacillus subtilis ATCC 6633 at 400 ug after 18 hrs by disc-diffusion method; type: functional; conditions: ATCC 6633, 18 h, read-out: IZ; how it was run: as §2
[28] = system: Staphylococcus epidermidis; assay: Ratio of ciprofloxacin MIC to compound MIC for hospital methicillin-resistant Staphylococcus epidermidis 76/04 after 18 hrs by twofold serial microdilution method; type: functional; how it was run: as §1
[29] = system: Staphylococcus aureus; assay: Antimicrobial activity against Staphylococcus aureus NCTC 4163 after 18 hrs by twofold serial microdilution method; type: functional; conditions: NCTC 4163, 18 h
[30] = system: Staphylococcus aureus; assay: Antimicrobial activity against hospital methicillin-resistant Staphylococcus aureus 81/05 after 18 hrs by twofold serial microdilution method; type: functional; conditions: 81/05, 18 h; how it was run: as §3
[31] = system: Staphylococcus epidermidis; assay: Ratio of ciprofloxacin MIC to compound MIC for hospital methicillin-resistant Staphylococcus epidermidis 63/04 after 18 hrs by twofold serial microdilution method; type: functional; how it was run: as §1
[32] = system: Staphylococcus aureus; assay: Ratio of ciprofloxacin MIC to compound MIC for hospital methicillin-resistant Staphylococcus aureus 53/05 after 18 hrs by twofold serial microdilution method; type: functional; how it was run: as §1
[33] = system: Staphylococcus aureus; assay: Antimicrobial activity against hospital methicillin-resistant Staphylococcus aureus 80/05 after 18 hrs by twofold serial microdilution method; type: functional; conditions: 80/05, 18 h; how it was run: as §3

FC(F)(F)c1cccc(NC(=S)Nc2ccc(Cl)cc2)c1
Ratio [1]: 128
MIC [2]: 4 µg/mL (≈ 12.1 µM)
Ratio [3]: 128
MIC [4]: 8 µg/mL (≈ 24.2 µM)
inhibition zone (IZ) [5]: inactive
inhibition zone (IZ) [6]: inactive
Ratio [7]: 128
zone of inhibition at 400 µg/disc [8]: 12 mm
inhibition zone (IZ) [9]: inactive
CC50 [10]: 17 µM
MIC [11]: 16 µg/mL (≈ 48.4 µM)
inhibition zone (IZ) [12]: inactive
MIC [13]: > 100 µg/mL
EC50 [14]: > 11 µM
MIC [15]: 16 µg/mL (≈ 48.4 µM)
EC50 [16]: > 11 µM
inhibition zone (IZ) [17]: inactive
MIC [18]: 16 µg/mL (≈ 48.4 µM)
CC50 [19]: 6.8 µM
MIC [20]: 8 µg/mL (≈ 24.2 µM)
zone of inhibition at 400 µg/disc [21]: 12 mm
Ratio [22]: 128
MIC [23]: 16 µg/mL (≈ 48.4 µM)
zone of inhibition at 400 µg/disc [24]: 13 mm
Ratio [25]: 128
MIC [26]: 8 µg/mL (≈ 24.2 µM)
zone of inhibition at 400 µg/disc [27]: 12 mm
Ratio [28]: 128
MIC [29]: 8 µg/mL (≈ 24.2 µM)
MIC [30]: 16 µg/mL (≈ 48.4 µM)
Ratio [31]: 128
Ratio [32]: 128
MIC [33]: 16 µg/mL (≈ 48.4 µM)

FC(F)(F)c1cccc(NC(=S)Nc2cccc(Br)c2)c1
Ratio [1]: 128
MIC [2]: 2 µg/mL (≈ 5.33 µM)
Ratio [3]: 128
MIC [4]: 1 µg/mL (≈ 2.67 µM)
zone of inhibition at 400 µg/disc [5]: 13 mm
zone of inhibition at 400 µg/disc [6]: 12 mm
Ratio [7]: 128
zone of inhibition at 400 µg/disc [8]: 28 mm
zone of inhibition at 400 µg/disc [9]: 29 mm
CC50 [10]: 10 µM
MIC [11]: 2 µg/mL (≈ 5.33 µM)
zone of inhibition at 400 µg/disc [12]: 27 mm
MIC [13]: 100 µg/mL (≈ 267 µM)
EC50 [14]: > 14 µM
MIC [15]: 1 µg/mL (≈ 2.67 µM)
EC50 [16]: > 14 µM
zone of inhibition at 400 µg/disc [17]: 33 mm
MIC [18]: 4 µg/mL (≈ 10.7 µM)
CC50 [19]: 9.2 µM
MIC [20]: 2 µg/mL (≈ 5.33 µM)
zone of inhibition at 400 µg/disc [21]: 24 mm
Ratio [22]: 128
MIC [23]: 1 µg/mL (≈ 2.67 µM)
zone of inhibition at 400 µg/disc [24]: 29 mm
Ratio [25]: 128
MIC [26]: 1 µg/mL (≈ 2.67 µM)
zone of inhibition at 400 µg/disc [27]: 26 mm
Ratio [28]: 128
MIC [29]: 1 µg/mL (≈ 2.67 µM)
MIC [30]: 1 µg/mL (≈ 2.67 µM)
Ratio [31]: 128
Ratio [32]: 128
MIC [33]: 0.5 µg/mL (≈ 1.33 µM)

O=C(O)c1cn(C2CC2)c2cc(N3CCNCC3)c(F)cc2c1=O [CIPROFLOXACIN]
MIC [2]: 0.25 µg/mL (≈ 0.754 µM)
MIC [4]: 0.5 µg/mL (≈ 1.51 µM)
zone of inhibition at 400 µg/disc [5]: 18 mm
zone of inhibition at 400 µg/disc [6]: 36 mm
zone of inhibition at 400 µg/disc [8]: 26 mm
zone of inhibition at 400 µg/disc [9]: 30 mm
MIC [11]: 2 µg/mL (≈ 6.04 µM)
zone of inhibition at 400 µg/disc [12]: 32 mm
MIC [15]: 4 µg/mL (≈ 12.1 µM)
zone of inhibition at 400 µg/disc [17]: 24 mm
MIC [18]: 64 µg/mL (≈ 193 µM)
MIC [20]: 4 µg/mL (≈ 12.1 µM)
zone of inhibition at 400 µg/disc [21]: 30 mm
MIC [23]: 64 µg/mL (≈ 193 µM)
zone of inhibition at 400 µg/disc [24]: 28 mm
MIC [26]: 0.5 µg/mL (≈ 1.51 µM)
zone of inhibition at 400 µg/disc [27]: 40 mm
MIC [29]: 0.25 µg/mL (≈ 0.754 µM)
MIC [30]: 8 µg/mL (≈ 24.1 µM)
